Results collected from several papers.
PIK3CD: Phosphatidylinositol 4,5-bisphosphate 3-kinase catalytic subunit delta isoform (PIK3CD, Homo sapiens, UniProt O00329)
NTSR1: Neurotensin receptor type 1 (NTSR1, Homo sapiens, UniProt P30989)
COQ8A: Atypical kinase COQ8A, mitochondrial (COQ8A, Homo sapiens, UniProt Q8NI60)
ATP2A1: Sarcoplasmic/endoplasmic reticulum calcium ATPase 1 (ATP2A1, Oryctolagus cuniculus, UniProt P04191)

Cc1nc(Nc2ccc3c(c2)/C(=C/c2ccccc2)C(=O)N3Cc2ccccc2)c2ccccc2n1
IC50 (PIK3CD; enzyme activity, inhibitor, ADP detection): 0.225 µM

COc1ccccc1C1CCN(c2nc(C3(C(F)(F)F)CCCC3)nc3ccc(N(C)CCO)cc23)CC1
EC50 (NTSR1; β-arrestin recruitment, agonist): 18 µM

Cc1nc(Nc2ccc3c(c2)C(C)(C)C(=O)N3)c2ccccc2n1
IC50 (PIK3CD; enzyme activity, inhibitor, ADP detection): > 1 µM

NC(=O)c1ncc(N2CCCCC2)nc1Nc1ccc(C2CCN(C[C@H]3CCN(c4ccc5c(c4)C(=O)N(C4CCC(=O)NC4=O)C5=O)C3)CC2)cc1 (stereo partly drawn)
Kd (Tyrosine-protein kinase BTK (BTK, Homo sapiens, UniProt Q06187, T474I); binding, SPR): 0.018 µM

CCc1ccc(NC(=O)CSc2nc(-c3cccc(OC)c3)nc3c2Cc2c(CO)cnc(C)c2O3)cc1
IC50 (COQ8A; ligand displacement, TR-FRET): 2.17 µM

Cc1nc(Nc2ccc3c(c2)C(C)(C)C(=O)N3C)c2ccccc2n1
IC50 (PIK3CD; enzyme activity, inhibitor, ADP detection): 0.719 µM

COc1ccccc1C1CCN(c2nc(C3CC3)nc3ccc(N4CCC(N(C)C)C4)cc23)CC1 (stereo not drawn)
EC50 (NTSR1; β-arrestin recruitment, agonist): ~65700 µM

CC(C)(C)OC(=O)N1CCN(Cc2ccn(Cc3ccc(Cl)cc3)c(=O)c2O)CC1
IC50 (Lysine-specific demethylase 6A (Homo sapiens, UniProt O15550); enzyme activity, inhibitor, AlphaScreen): 5.43 µM

COc1cc(/C=C/C(=O)CC(=O)/C=C/c2ccc(O)c(OC)c2)ccc1O
Kd (ATP2A1; binding, fluorescence; pH 7.2): 6.8 µM

C[C@]12CCC(=O)C=C1CC[C@@H]1[C@@H]2[C@@H](O)C[C@]2(CO)[C@@H](C(=O)CO)CC[C@@H]12
EC50 (Mineralocorticoid receptor (NR3C2, Homo sapiens, UniProt P08235); reporter gene, agonist, luciferase): 0.056 µM

Cc1ccc(Nc2nc3nonc3nc2Nc2cccc(C(F)(F)F)c2)cc1Cl
IC50 (COQ8A; ligand displacement, TR-FRET): 0.97 µM

COc1cc(/C=C/C(=O)O)ccc1O
Kd (ATP2A1; binding, fluorescence; pH 7.2): 86 µM

Cc1noc(C)c1Cc1ccc(C(=O)N2CCc3c(nc4cc(-c5ccccc5)[nH]n4c3=O)C2)o1
IC50 (COQ8A; ligand displacement, TR-FRET): 0.49 µM

Cc1nc(N(C)c2ccc3c(c2)/C(=C/c2ccccc2Cl)C(=O)N3C)c2ccccc2n1
IC50 (PIK3CD; enzyme activity, inhibitor, ADP detection): > 1 µM

COc1ccc2c(c1)CCc1c-2n[nH]c1C(=O)N1CCc2nc3cc(-c4ccccc4)[nH]n3c(=O)c2C1
IC50 (COQ8A; ligand displacement, TR-FRET): 2.73 µM

COc1cc2ncnc(Nc3ccc4c(c3)/C(=C/c3ccccc3)C(=O)N4)c2cc1OC
IC50 (PIK3CD; enzyme activity, inhibitor, ADP detection): 0.7 µM

CCCn1nc(C)c(-c2cc(C(=O)N3CCc4nc5cc(-c6ccccc6)[nH]n5c(=O)c4C3)[nH]n2)c1C
IC50 (COQ8A; ligand displacement, TR-FRET): 1.72 µM

Cc1nc(Nc2ccc3c(c2)/C(=C/c2ccccc2Cl)C(=O)N3)c2ccccc2n1
IC50 (PIK3CD; enzyme activity, inhibitor, ADP detection): 0.578 µM
